MT stabilizer: microtubule stabilizers in HeLa cells; actives 0.83% (n = 200,000); HeLa tubulin immunostaining HCS, 24 h; share of cells brighter than vehicle mean+2SD; % tubulin-high responders, % at 10 µM;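 active means plate Z-score above 3 for both tubulin-high and condensed-nucleus cell shares, with cell loss under 80%, at 10 µM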;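 further: anti alpha tubulin signal scored within the nucleus-defined area of each cell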
APP transl inh: APP translation inhibition | actives 0.82% (n = 190,000) | SH-SY5Y APP 5'UTR-luciferase reporter, luminescence | inhibition, % at 2 µM;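 active means inhibition above a set limit, derived from the sample mean plus 3 SD, cut at about 45% in these data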
IEC-6 cytotox: counter-screen for KLF5 inhibitors: cytotoxicity in IEC-6 cells; inhibition, % at 5 µM; actives 0.78% (n = 290,000); IEC-6 cytotoxicity, luminescence viability; AID 1825;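 further: 0% = plate median of test compound wells and 100% = cytotoxic reference compound wells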
bCat nuc transl: modulators of beta-catenin nuclear translocation | AID 1665 | actives 0.3% (n = 190,000) | HeLa beta-catenin nuclear translocation, immunofluorescence imaging | nuclear translocation activity, % at 5 µM;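 active means nuclear translocation activity above 50% at 5 µM, with a well cell count of 50 or more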;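 further: per-cell ratio of nuclear to cytoplasmic median beta-catenin stain intensity; plate controls were DMSO negative control for no effect and GSK-3 inhibitor IX positive control for full effect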
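Read-out: Nuclear/cytoplasmic beta-catenin signal ratio, % activation | Assay system: Human HeLa cell line | Times: 24 h compound exposure at 37°C, 5% CO2 | Signal: Fluorescence imaging of beta-catenin antibody stain plus DAPI | Dosing: 5 µM primary, 0.02–20 µM confirmation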
Ba/F3 V617F tox: reduce viability of Ba/F3 cells dependent on JAK2V617F; Ba/F3 EpoR-JAK2V617F viability, ATP luminescence; inhibition, % at 5.6 µM; actives 1.1% (n = 220,000); AID 1446;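 active means inhibition above the campaign mean plus 3 SD over all tested compounds, cut at about 24% in these data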;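 further: cytokine-independent growth of Ba/F3 cells driven by EpoR plus mutant JAK2; 0% = DMSO-treated cells and 100% = JAK inhibitor I control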
BaF3 parental: reduces parental Ba/F3 cell viability, JAK2V617F counter-screen; inhibition, % at 5.6 µM; actives 1.1% (n = 220,000); CellTiter-Glo ATP luminescence;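 active means inhibition above a per-campaign cutoff, the mean inhibition of all tested compounds plus 3 SD, cut at about 27% in these data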;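 further: 0% = DMSO wells and 100% = JAK Inhibitor I control wells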
IEC-6 cytotox cf: confirmation of cytotoxic compounds in rat IEC-6 intestinal epithelial cells; actives 63% (n = 1,900); inhibition, % at 5 µM; IEC-6 rat intestinal epithelial viability, luminescence; shares compounds with IEC-6 cytotox;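 further: 0% = vehicle and 100% = reference cytotoxic drug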
An asterisk follows results filed as active; . = no result shown. Hits are enriched below; roughly 2.2% of the tested compounds scored in any of these assays. Unless noted, no stated cut-off is given here; in the data, active means inhibition above about 22%; inactive means the rest.

SMILES	MT stabilizer	APP transl inh	IEC-6 cytotox	bCat nuc transl	Ba/F3 V617F tox	BaF3 parental	IEC-6 cytotox cf
C/C(=N\NC(=O)c1c(C)nc2ccccn12)c1ccc(O)cc1O	.	.	28*	.	.	.	36*
COc1ccc2c(c1)C(C)=CC(C)(C)N2S(=O)(=O)c1ccc(Br)cc1	5	93*	68*	76*	74*	69*	57*
Cc1ccc2[nH]c(-c3ccccc3)cc(=O)c2c1	43*	91*	88*	93*	86*	81*	57*
Cc1cc(NC(=O)CCN2CCCCC2)ccc1Br	.	.	-6	.	.	.	.
CCOC(=O)CNC1CC(=O)N(c2ccc(Br)cc2)C1=O (centres undefined)	.	.	4	.	.	.	.
Cc1ccc(-c2cc(C(=O)N/N=C/c3c(C)nn(-c4ccccc4)c3C)n[nH]2)s1	6	92*	68*	122*	74*	82*	56*
C/C(=N/NS(=O)(=O)c1cc(C)ccc1C)c1ccc2c(c1)OCO2	.	.	-2	.	.	.	.
CCn1ncc(C2=NOC(C(=O)NCc3ccc(Cl)cc3)C2)c1C (centres undefined)	13	49*	83*	278*	21	11	51*
COC(=O)c1cc(-c2c(-c3cc(OC)c(OC)c(OC)c3)noc2C)cc([N+](=O)[O-])c1	.	.	0	.	.	.	.
C/C(=N/NC(=O)c1ccccn1)c1ccncc1	.	.	6	.	.	.	.
COc1ccc(-n2cc(-c3ccccc3)[nH]c2=S)cc1	1	-15	-12	0	-2	3	.
Cc1ccc(F)c(NC(=S)Nc2cccc3ccccc23)c1	.	.	65*	.	.	.	-2
COC(=O)c1ccc(/C=N/NC(=S)NC(C)C)cc1	.	.	-2	0	-4	-4	.
Nc1nc(Cl)nc(N(c2ccccc2)c2ccccc2)n1	2	-7	8	0	1	3	.
Cc1c(NC(=O)c2cccnc2Cl)c(=O)n(-c2ccccc2)n1C	.	.	2	.	.	.	.
Cc1ccc(S(=O)(=O)c2nc(-c3ccccc3Cl)oc2N(C)C)cc1	.	.	24*	.	.	.	16
CCn1cc2nc(SCC(=O)Nc3ccc(OC)cc3OC)n(Cc3ccc(OC)cc3)c(=O)c2n1	.	.	62*	.	.	.	42*
Cc1cccc(C)c1NC(=O)c1cnccn1	.	.	-4	.	.	.	.
CCOC(=O)c1ccc(N2CCOCC2)c(NC(=O)c2c(-c3ccccc3)noc2C)c1	.	.	61*	125*	75*	54*	50*
O=C(N/N=C/c1ccc(O)cc1O)c1ccc(CN2C(=O)c3cccc4cccc2c34)cc1	8	60*	34*	1	19	5	52*
Cc1nn(C)cc1S(=O)(=O)Nc1ccccc1Br	.	.	7	.	.	.	.
CCCn1c(CN2CCN(C(=O)OCC)CC2)nc2cc(NC(=O)CC)ccc21	.	.	53*	.	.	.	24*
Cc1cccc2cc(/C=N/Nc3ccc(C(=O)O)cc3)c(Cl)nc12	.	.	27*	0	11	9	48*
O=C(Nc1cnccn1)C1c2ccccc2Oc2ccccc21	2	11	0	.	-3	3	.
Cc1ccc(CCS(=O)(=O)c2ccc(C(C)(C)C)cc2)cn1	.	.	6	.	.	.	.
SMILES	MT stabilizer	APP transl inh	IEC-6 cytotox	bCat nuc transl	Ba/F3 V617F tox	BaF3 parental	IEC-6 cytotox cf
C=CCN1C(=O)C(O)(CC(=O)c2ccco2)c2cc(Br)ccc21 (centres undefined)	3	-10	87*	-1	0	-1	23*
Nn1cnnc1N/N=C/c1ccc(Cl)c([N+](=O)[O-])c1	3	-2	52*	-3	2	3	2
Cc1ccc(-c2c[n+](CC(=O)OCc3ccccc3)c3n2CCC3)cc1	1	-23	-3	3	0	4	.
Cc1c(N/N=C(\C#N)C(=O)c2ccccc2)c(=O)n(-c2ccccc2)n1C	4	77*	39*	2	12	10	44*
COc1ccccc1-c1nnc(NC(=O)Cc2ccccc2)o1	.	.	1	.	.	.	.
Cc1ccc(C(=O)OCn2ncc(Cl)c(Cl)c2=O)cc1	3	92*	44*	0	39*	56*	56*
CC(NC(=O)COC(=O)C1CCN(c2ccc(C(F)(F)F)cn2)CC1)c1ccc(Br)cc1 (centres undefined)	.	.	3	.	.	.	.
CC(C)COc1ccc(S(=O)(=O)n2cc(F)c(=O)[nH]c2=O)cc1	3	-5	85*	2	61*	63*	-1
COc1ccc(OCc2cc(/C=N\NC(=O)c3ccccc3)ccc2OC)cc1	.	.	33*	.	.	.	9
CN(C)CCCn1c(SCC(=O)Nc2nccs2)nnc1-c1ccncc1	.	.	3	.	.	.	.
CCOc1cccc(/C=C(/C#N)c2nc3ccccc3[nH]2)c1OCC(=O)O	.	.	-3	.	.	.	.
CC(=O)NC(c1ccc2ccccc2c1)c1ccc2cccnc2c1O (centres undefined)	.	.	99*	.	.	.	82*
COC(=O)[C@@H]1Cc2c([nH]c3ccccc23)C(C)(C)N1C(=O)CCl	.	.	95*	.	.	.	36*
CCN(CC)c1ccc2cc(-c3nc4ccccc4n3C)c(=O)oc2c1	29*	87*	84*	66*	69*	77*	66*
Cn1c(CNC(=O)c2ccco2)nnc1SCC(=O)N1CCN(c2ccccc2F)CC1	.	.	-5	.	.	.	.
COc1ccc(C(=O)COc2ccc3c(C)cc(=O)oc3c2)cc1	.	.	-3	.	.	.	.
COC(=O)COc1ccc(NC(=O)C(c2ccccc2)c2ccccc2)cc1	.	.	25*	.	.	.	0
COc1ccc(-c2c(-c3cc(OC)c(OC)c(OC)c3)noc2C)cn1	.	.	80*	.	.	.	54*
Cc1ccc(CCC(=O)Nc2ccccc2F)s1	4	-103	2	0	3	11	.
CC1CCN(Cc2c(C(=O)N/N=C/c3cc(Br)ccc3O)nnn2-c2nonc2N)CC1	.	.	57*	.	.	.	62*
Cc1ccc(Cl)cc1NC(=O)Nc1c(C)n(C)n(-c2ccccc2)c1=O	.	.	3	.	.	.	.
COC(=O)c1ccc(COC(=O)CNC(=O)c2cccs2)cc1	.	.	-6	.	.	.	.
CN(C)c1cccc(/C=C(\C#N)c2ccccc2)c1	.	.	77*	1	81*	76*	56*
Cc1ccc(NC(=O)C2c3ccccc3Oc3ccccc32)nc1	1	11	46*	0	1	13	41*
CC(C)(C)OC(=O)N1CCN(CCNC(=O)c2ccccc2)CC1	.	.	-7	.	.	.	.
O=C(Nc1ccccc1F)c1ccc(C(=O)c2ccccc2)cc1	.	.	4	.	.	.	.
O=S(=O)(NC1c2cccc3cccc(c23)C1N1CCNCC1)c1ccc(Cl)cc1 (centres undefined)	2	-13	36*	1	6	11	8

Compound activity deposited in PubChem by several laboratories.
